Results published in ChEMBL document CHEMBL4699489, “Optimized Opioid-Neurotensin Multitarget Peptides: From Design to Structure-Activity Relationship Studies” (J Med Chem, 2020).
Numbered stars: 1 amine (or outer) side, 2 acyl side, 3 side chain; on linkers, the order of the positions; unused ones are H or OH. Square brackets hold non-standard residues; d marks the D form. Peptide text beside a SMILES is read from it. X1 = O=C1[C@@H](N[*:1])Cc2ccccc2CN1CCC(=O)[*:2]; X2 = O=C([C@@H]1Cc2cc(O)ccc2CN1[*:1])[*:2]; Dmt = Cc1cc(O)cc(C)c1C[C@H](N)C(=O)O; mTyr = N[C@@H](Cc1cccc(O)c1)C(=O)O; Tle = CC(C)(C)[C@H](N)C(=O)O; β3hK = NCCCC[C@H](N)CC(=O)O

Columns and labels:
[1] = target: T1, Mu-type opioid receptor (Homo sapiens, UniProt P35372); assay: Displacement of [3H]-DAMGO from recombinant human mu opioid receptor expressed in CHO cell membrane incubated for 60 mins by liquid scintillation counting method; format: cell membranes
Method in brief: (§1)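 Membranes from CHO-hMOR, -hDOR or -hKOR cells, homogenized and washed in 50 mM Tris-HCl pH 7.4. Membranes (15–20 μg) incubated with [3H]DAMGO (MOR), [3H]diprenorphine (DOR) or [3H]U69,593 (KOR) plus graded peptide, 60 min at 25 °C. Nonspecific binding with 1–10 μM of the unlabelled ligand. GF/C filtration, scintillation counting. Ki by Cheng–Prusoff. Duplicate, three independent experiments.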

[2] = target: T2, Delta-type opioid receptor (Homo sapiens, UniProt P41143); assay: Displacement of [3H]-Diprenorphine from recombinant human delta opioid receptor expressed in CHO cell membrane incubated for 60 mins by liquid scintillation counting method; format: cell membranes; method in brief: as §1
[3] = target: T3, Kappa-type opioid receptor (Homo sapiens, UniProt P41145); assay: Displacement of [3H]-U69593 from recombinant human kappa opioid receptor expressed in CHO cell membrane incubated for 60 mins by liquid scintillation counting method; format: cell membranes; method in brief: as §1
[4] = target: T4, Neurotensin receptor type 1 (Homo sapiens, UniProt P30989); assay: Displacement of [125I]-neurotensin from human recombinant NTS1 stably expressed in CHO-K1 cell membranes incubated for 60 mins by gamma counter method
[5] = target: Neurotensin receptor type 2 (Homo sapiens, UniProt O95665); assay: Displacement of [125I]-neurotensin from human recombinant NTS2 stably expressed in human 1321N1 cell membranes incubated for 60 mins by gamma counter method
[6] = target: T1, Mu-type opioid receptor; assay: Potency index, ratio of PK20 Ki to test compound Ki for displacement of [3H]-DAMGO from recombinant human mu opioid receptor expressed in CHO cell membranes
[7] = target: T1, Mu-type opioid receptor; assay: Agonist activity at human MOR stably expressed in CHO cell membranes assessed as stimulation of [35S]-GTPgammaS binding incubated for 1 hr by liquid scintillation counting assay; format: functional
Method in brief: (§2)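 Membranes from CHO cells stably expressing hMOR, hDOR or hKOR, prepared in 20 mM HEPES, 10 mM MgCl2, 100 mM NaCl, pH 7.4. Membranes (5–10 μg) incubated with 0.05 nM [35S]GTPγS, 10 μM GDP and graded peptide concentrations, 60 min at 25 °C. Nonspecific binding with 10 μM GTPγS, basal without ligand. GF/B filtration, scintillation counting. EC50 and Emax by nonlinear regression; Emax relative to DAMGO, DPDPE or U69,593. Duplicate, three independent experiments.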

[8] = target: T1, Mu-type opioid receptor; assay: Agonist activity at human MOR expressed in CHO cell membranes assessed as stimulation of [35S]-GTPgammaS binding incubated for 1 hr by liquid scintillation counting assay relative to DAMGO; format: functional; settings: filed as agonist, time 60.0 min; method in brief: as §2
[9] = target: T1, Mu-type opioid receptor; assay: Agonist activity at human MOR expressed in human U2OS cells assessed as increase in beta arrestin2 recruitment incubated for 90 mins by pathhunter beta-arrestin assay; format: cell-based
Method in brief: (§3)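 U2OS cells stably coexpressing hMOR and enzyme acceptor-tagged β-arrestin-2, seeded at 5000 cells/well and kept 24 h at 37 °C. Graded peptide concentrations in PBS added for 90 min at 37 °C, then detection mix for 60 min at room temperature. Chemiluminescence read-out. EC50 and Emax (relative to DAMGO) by nonlinear regression. Duplicate, three independent experiments.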

[10] = target: T1, Mu-type opioid receptor; assay: Agonist activity at human MOR expressed in human U2OS cells assessed as increase in beta arrestin2 recruitment incubated for 90 mins by pathhunter beta-arrestin assay relative to DAMGO; format: cell-based; settings: filed as partial agonist; method in brief: as §3
[11] = target: T2, Delta-type opioid receptor; assay: Agonist activity at human DOR stably expressed in CHO cell membranes assessed as stimulation of [35S]-GTPgammaS binding incubated for 1 hr by liquid scintillation counting assay; format: functional; method in brief: as §2
[12] = target: T2, Delta-type opioid receptor; assay: Agonist activity at human DOR stably expressed in CHO cell membranes assessed as stimulation of [35S]-GTPgammaS binding incubated for 1 hr by liquid scintillation counting assay relative to DPDPE; format: functional; settings: filed as agonist, time 60.0 min; method in brief: as §2
[13] = target: T3, Kappa-type opioid receptor; assay: Agonist activity at human KOR stably expressed in CHO cell membranes assessed as stimulation of [35S]-GTPgammaS binding incubated for 1 hr by liquid scintillation counting assay; format: functional; method in brief: as §2
[14] = target: T3, Kappa-type opioid receptor; assay: Agonist activity at human KOR stably expressed in CHO cell membranes assessed as stimulation of [35S]-GTPgammaS binding incubated for 1 hr by liquid scintillation counting assay relative to U69593; format: functional; settings: time 60.0 min; method in brief: as §2
[15] = target: T4, Neurotensin receptor type 1; assay: Agonist activity at human NTS1 expressed in HEK293 cells co-expressing Galphaq/RlucII/GFP10-Ggamma1/Gbeta1 assessed as increase in Galphaq activation incubated for 10 mins in presence of coelenterazine 400A by BRET assay; format: cell-based
[16] = target: T4, Neurotensin receptor type 1; assay: Agonist activity at human NTS1 expressed in HEK293 cells co-expressing Galphaq/RlucII/GFP10-Ggamma1/Gbeta1 assessed as increase in Gq activation incubated for 10 mins in presence of coelenterazine 400A by BRET assay relative to NT (8-13); format: cell-based

T4 sequence (P30989 whole entry): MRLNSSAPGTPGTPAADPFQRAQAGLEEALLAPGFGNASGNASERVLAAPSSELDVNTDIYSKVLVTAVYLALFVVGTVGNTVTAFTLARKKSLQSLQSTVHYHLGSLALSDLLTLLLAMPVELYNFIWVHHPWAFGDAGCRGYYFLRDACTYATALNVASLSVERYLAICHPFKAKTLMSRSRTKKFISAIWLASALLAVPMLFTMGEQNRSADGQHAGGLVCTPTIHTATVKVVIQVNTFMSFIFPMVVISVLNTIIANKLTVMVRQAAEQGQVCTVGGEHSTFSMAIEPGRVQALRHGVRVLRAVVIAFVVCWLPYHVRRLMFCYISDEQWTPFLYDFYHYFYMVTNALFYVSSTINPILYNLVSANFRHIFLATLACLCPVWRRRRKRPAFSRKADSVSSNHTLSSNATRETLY
Chain of Neurotensin receptor type 2 (O95665 whole entry): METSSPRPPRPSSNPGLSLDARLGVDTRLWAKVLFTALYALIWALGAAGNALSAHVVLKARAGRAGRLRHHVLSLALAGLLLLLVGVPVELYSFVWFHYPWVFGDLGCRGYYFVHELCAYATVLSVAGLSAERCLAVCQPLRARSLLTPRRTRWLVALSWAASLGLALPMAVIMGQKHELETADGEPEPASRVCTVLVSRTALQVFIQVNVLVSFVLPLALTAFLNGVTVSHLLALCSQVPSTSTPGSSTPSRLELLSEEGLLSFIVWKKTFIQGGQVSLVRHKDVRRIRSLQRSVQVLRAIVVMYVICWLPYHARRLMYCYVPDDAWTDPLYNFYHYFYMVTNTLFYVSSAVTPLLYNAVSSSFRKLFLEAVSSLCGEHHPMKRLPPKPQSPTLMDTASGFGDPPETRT
T3 sequence (P41145 whole entry): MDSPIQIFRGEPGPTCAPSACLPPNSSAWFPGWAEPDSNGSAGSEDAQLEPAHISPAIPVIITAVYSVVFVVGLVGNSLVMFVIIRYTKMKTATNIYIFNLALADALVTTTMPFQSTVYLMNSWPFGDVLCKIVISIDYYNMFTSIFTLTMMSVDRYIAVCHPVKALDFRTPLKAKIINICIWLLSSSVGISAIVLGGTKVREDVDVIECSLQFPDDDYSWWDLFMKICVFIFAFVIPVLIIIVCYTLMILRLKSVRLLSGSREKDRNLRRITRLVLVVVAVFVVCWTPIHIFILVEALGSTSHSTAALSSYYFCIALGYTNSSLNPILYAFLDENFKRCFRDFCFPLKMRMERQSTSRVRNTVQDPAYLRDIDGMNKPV
T1 sequence (P35372 whole entry): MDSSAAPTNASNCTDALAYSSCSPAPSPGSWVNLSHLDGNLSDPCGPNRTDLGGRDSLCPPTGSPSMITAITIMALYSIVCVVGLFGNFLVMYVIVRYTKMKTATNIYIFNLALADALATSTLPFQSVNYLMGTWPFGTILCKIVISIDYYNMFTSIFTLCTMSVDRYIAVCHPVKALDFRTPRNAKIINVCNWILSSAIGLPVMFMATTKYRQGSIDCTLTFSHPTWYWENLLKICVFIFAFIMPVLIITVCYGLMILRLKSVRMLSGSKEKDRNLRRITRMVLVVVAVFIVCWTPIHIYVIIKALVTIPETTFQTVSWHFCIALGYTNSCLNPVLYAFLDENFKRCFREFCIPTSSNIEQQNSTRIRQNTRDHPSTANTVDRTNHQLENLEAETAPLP
T2 sequence (P41143 whole entry): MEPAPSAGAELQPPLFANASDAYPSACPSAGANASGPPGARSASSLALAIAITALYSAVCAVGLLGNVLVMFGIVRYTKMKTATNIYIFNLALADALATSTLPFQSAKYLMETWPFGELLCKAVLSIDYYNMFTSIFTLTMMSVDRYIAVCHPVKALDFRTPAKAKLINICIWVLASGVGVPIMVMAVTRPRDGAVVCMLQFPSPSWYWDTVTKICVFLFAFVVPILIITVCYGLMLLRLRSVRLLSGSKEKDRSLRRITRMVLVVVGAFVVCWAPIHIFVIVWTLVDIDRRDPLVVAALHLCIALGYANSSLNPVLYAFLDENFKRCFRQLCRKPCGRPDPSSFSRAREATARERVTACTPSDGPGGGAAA

| SMILES | Ki [1] [nM] | Ki [2] [nM] | Ki [3] [nM] | Ki [4] [nM] | Ki [5] [nM] | Ratio Ki [6] | EC50 [7] [nM] | Emax [8] [%] | EC50 [9] [nM] | Emax [10] [%] | EC50 [11] [nM] | Emax [12] [%] | EC50 [13] [nM] | Emax [14] [%] | EC50 [15] [nM] | Emax [16] [%] |
| --- | --- | --- | --- | --- | --- | --- | --- | --- | --- | --- | --- | --- | --- | --- | --- | --- |
| Cc1cc(O)cc(C)c1C[C@H](NC(=O)[C@@H]1CCCN1C(=O)[C@H](CCCCN)NC(=O)[C@H](CCCCN)NC(=O)CCN1Cc2ccccc2C[C@H](NC(=O)[C@@H](CCCNC(=N)N)NC(=O)[C@@H](N)Cc2c(C)cc(O)cc2C)C1=O)C(=O)N[C@H](C(=O)N[C@@H](CC(C)C)C(=O)O)C(C)(C)C (H-[Dmt][dR][X1]KKP[Dmt][Tle]L-OH) | 7.15 | 276 | 138 | 13 | 0.16 | 2 | 48.7 | 95 | 1960 | 62 | 898 | 60 | 1570 | 22 | 3.9 | 109 |
| Cc1cc(O)cc(C)c1C[C@H](N)C(=O)N[C@H](CCCNC(=N)N)C(=O)N[C@H]1Cc2ccccc2CN(CCC(=O)N[C@@H](CCCCN)C(=O)N[C@@H](CCCCN)C(=O)N2CCC[C@H]2C(=O)N2Cc3ccc(O)cc3C[C@H]2C(=O)N[C@H](C(=O)N[C@@H](CC(C)C)C(=O)O)C(C)(C)C)C1=O (H-[Dmt][dR][X1]KKP[X2][Tle]L-OH) | 6.24 | 209 | 150 | 6830 | 75 | 2 | 45.6 | 94 | 2160 | 66 | 842 | 91 | 1560 | 20 |  |  |
| Cc1cc(O)cc(C)c1C[C@H](N)C(=O)N[C@H](CCCNC(=N)N)C(=O)N[C@H]1Cc2ccccc2CN(CCC(=O)N[C@@H](CCCCN)C(=O)N[C@@H](CCCCN)C(=O)N2CCC[C@H]2C(=O)N[C@@H](Cc2cccc(O)c2)C(=O)N[C@H](C(=O)N[C@@H](CC(C)C)C(=O)O)C(C)(C)C)C1=O (H-[Dmt][dR][X1]KKP[mTyr][Tle]L-OH) | 3.99 | 200 | 70.9 | 59 | 0.5 | 2 | 27.4 | 87 | 1270 | 66 | 452 | 90 | 401 | 30 | 15 | 90 |
| Cc1cc(O)cc(C)c1C[C@H](N)C(=O)N[C@H](CCCNC(=N)N)C(=O)N[C@H]1Cc2ccccc2CN(CCC(=O)N[C@@H](CCCNC(=N)N)C(=O)N[C@@H](CCCNC(=N)N)C(=O)N2CCC[C@H]2C(=O)N[C@@H](Cc2ccc(O)cc2)C(=O)N[C@H](C(=O)N[C@@H](CC(C)C)C(=O)O)C(C)(C)C)C1=O (H-[Dmt][dR][X1]RRPY[Tle]L-OH) | 1.32 | 56.4 | 78.6 | 0.43 | 0.09 | 2 | 12.8 | 94 | 1330 | 72 | 301 | 106 | 514 | 34 | 0.24 | 111 |
| Cc1cc(O)cc(C)c1C[C@H](NC(=O)[C@@H]1CCCN1C(=O)[C@H](CCCNC(=N)N)NC(=O)[C@H](CCCNC(=N)N)NC(=O)CCN1Cc2ccccc2C[C@H](NC(=O)[C@@H](CCCNC(=N)N)NC(=O)[C@@H](N)Cc2c(C)cc(O)cc2C)C1=O)C(=O)N[C@H](C(=O)N[C@@H](CC(C)C)C(=O)O)C(C)(C)C (H-[Dmt][dR][X1]RRP[Dmt][Tle]L-OH) | 1.11 | 159 | 102 | 0.78 | 0.03 | 2 | 9.12 | 96 | 1140 | 79 | 313 | 91 | 415 | 37 | 1.3 | 101 |
| Cc1cc(O)cc(C)c1C[C@H](N)C(=O)N[C@H](CCCNC(=N)N)C(=O)N[C@H]1Cc2ccccc2CN(CCC(=O)N[C@@H](CCCNC(=N)N)C(=O)N[C@@H](CCCNC(=N)N)C(=O)N2CCC[C@H]2C(=O)N[C@@H](Cc2cccc(O)c2)C(=O)N[C@H](C(=O)N[C@@H](CC(C)C)C(=O)O)C(C)(C)C)C1=O (H-[Dmt][dR][X1]RRP[mTyr][Tle]L-OH) | 1.73 | 60.9 | 19.9 | 12.4 | 0.33 | 2 | 6.49 | 95 | 359 | 81 | 177 | 110 | 424 | 28 | 6.7 | 95 |
| Cc1cc(O)cc(C)c1C[C@H](NC(=O)[C@@H]1CCCN1C(=O)[C@H](CCCCN)NC(=O)C[C@H](CCCCN)NC(=O)CCN1Cc2ccccc2C[C@H](NC(=O)[C@@H](CCCNC(=N)N)NC(=O)[C@@H](N)Cc2c(C)cc(O)cc2C)C1=O)C(=O)N[C@H](C(=O)N[C@@H](CC(C)C)C(=O)O)C(C)(C)C (H-[Dmt][dR][X1][β3hK]KP[Dmt][Tle]L-OH) | 7.12 | 48.6 | 208 | 15 | 0.32 | 2 | 65.4 | 97 | 3040 | 69 | 248 | 97 | 239 | 36 | 1.8 | 112 |
